Assay results published in ChEMBL document CHEMBL5038664, “Thieno[2,3-d]pyrimidine-Based Positive Allosteric Modulators of Human Mas-Related G Protein-Coupled Receptor X1 (MRGPRX1)” (J Med Chem, 2022).
Calls of active or inactive are those of the source. The rule behind the calls is not given here.

Columns and labels:
[1] = target: T1, Mas-related G-protein coupled receptor member X1 (Homo sapiens, UniProt Q96LB2); test: Positive allosteric modulator activity at human MRGPRX1 transfected in HEK293 cells assessed as maximal efficacy in presence of BAM8-22 by Fulo4AM dye based FLIPR assay relative to control; assay type: cell-based; conditions: filed as positive allosteric modulator
T1 sequence (Q96LB2 whole entry): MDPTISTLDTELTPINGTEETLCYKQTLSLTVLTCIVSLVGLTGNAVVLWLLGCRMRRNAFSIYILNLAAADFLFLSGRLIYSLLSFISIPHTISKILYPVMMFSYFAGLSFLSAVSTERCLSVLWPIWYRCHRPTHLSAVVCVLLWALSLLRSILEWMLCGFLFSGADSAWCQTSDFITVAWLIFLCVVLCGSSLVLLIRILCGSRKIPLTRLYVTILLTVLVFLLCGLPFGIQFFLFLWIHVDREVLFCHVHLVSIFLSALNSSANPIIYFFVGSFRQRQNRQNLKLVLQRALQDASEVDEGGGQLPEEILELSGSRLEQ

[2] = target: T1, Mas-related G-protein coupled receptor member X1; test: Positive allosteric modulator activity at human MRGPRX1 transfected in HEK293 cells in presence of BAM8-22 by Fulo4AM dye based FLIPR assay; assay type: cell-based
[3] = Metabolic stability in human microsome assessed as compound remaining measured after 30 min in presence of NADPH regenerating system by LC-MS/MS analysis; assay type: ADME, Liver; conditions: microsomes, 0.5 h
[4] = Metabolic stability in mouse microsome assessed as compound remaining measured after 30 min in presence of NADPH regenerating system by LC-MS/MS analysis; assay type: ADME, Liver; conditions: microsomes, 0.5 h
[5] = Drug metabolism in human liver microsomes assessed as CYP450 mediated oxidation of parent compound measured after 60 mins by UPLC analysis; assay type: ADME, Microsome; conditions: 1 h
[6] = Metabolic stability in mouse microsome assessed as compound remaining measured after 60 min in presence of NADPH regenerating system by LC-MS/MS analysis; assay type: ADME, Liver; conditions: microsomes, 1 h
[7] = Metabolic stability in human microsome assessed as compound remaining measured after 60 min in presence of NADPH regenerating system by LC-MS/MS analysis; assay type: ADME, Liver; conditions: microsomes, 1 h
[8] = Acute toxicity in mouse expressing MRGPRX1 assessed as itching by measuring spontaneous scratching bouts at 100 mg/kg, po measured upto 1 hr; assay type: organism-based; conditions: in vivo
Summary of the method: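 Awake, free-moving humanized MRGPRX1 mice (human MRGPRX1 expressed in nociceptive DRG neurons in place of murine MrgprC11) were dosed orally at 100 mg/kg. Spontaneous behaviour was video-recorded for 0–1 h after dosing, and scratch bouts were counted and compared with vehicle-treated mice.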

[9] = Tmax in CD1 mouse brain at 100 mg/kg, po measured upto 6 hrs by LC-MS/MS analysis; assay type: ADME, organism-based; conditions: in vivo
Summary of the method: (§1)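 Male CD-1 mice (25–30 g, n=3 per time point) dosed 100 mg/kg by oral gavage in 5% dimethylacetamide/10% Cremophor EL/10% Tween80/25% PEG400/50% water. Killed at 0.25–6 h; cardiac-puncture plasma, brain and spinal cord collected. Acetonitrile extraction with losartan internal standard, LC/MS/MS; calibration 0.01–10 nmol/mL, 1/x weighting. Tissue-to-plasma ratios by AUC.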

[10] = Acute toxicity in mouse expressing MRGPRX1 assessed as impaired exploratory activity at 100 mg/kg, po by open field test; assay type: organism-based; conditions: in vivo
Summary of the method: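 Naïve humanized MRGPRX1 mice were dosed at 100 mg/kg po, with vehicle-treated mice as a parallel group. Exploratory performance in an open field test was compared with each animal's pre-drug values.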

[11] = Ratio of AUClast in CD1 mouse brain to plasma at 100 mg/kg, po measured upto 6 hrs by LC-MS/MS analysis; assay type: ADME, organism-based; summary of the method: as §1
[12] = target: T1, Mas-related G-protein coupled receptor member X1; test: Agonist activity at human MRGPRX1 expressed in HEK293 cells upto 100 uM in absence of BAM8-22 by Fluo-dye based FLIPR assay; assay type: functional, cell-based; conditions: dose microM <=100
Summary of the method: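 Human MRGPRX1 stably expressed in HEK293 cells, 25,000 cells/well, 2 days. Loaded with 2 µM Fluo-4 AM and 1% Trypan Red in HBSS for 50 min at 37°C, then 10 min at room temperature. Serially diluted compound in HBSS added; FLIPR imaging 2 min, signal taken as maximum minus minimum fluorescence.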

[13] = target: T2, Mas-related G-protein coupled receptor member X2 (Homo sapiens) (UniProt Q96LB1); test: Positive allosteric modulator activity at human MRGPRX2 transfected in HEK293 cells at 5 uM in presence of C48/80 by Fluo-4 AM-based FLIPR assay; assay type: cell-based
T2 sequence (whole entry): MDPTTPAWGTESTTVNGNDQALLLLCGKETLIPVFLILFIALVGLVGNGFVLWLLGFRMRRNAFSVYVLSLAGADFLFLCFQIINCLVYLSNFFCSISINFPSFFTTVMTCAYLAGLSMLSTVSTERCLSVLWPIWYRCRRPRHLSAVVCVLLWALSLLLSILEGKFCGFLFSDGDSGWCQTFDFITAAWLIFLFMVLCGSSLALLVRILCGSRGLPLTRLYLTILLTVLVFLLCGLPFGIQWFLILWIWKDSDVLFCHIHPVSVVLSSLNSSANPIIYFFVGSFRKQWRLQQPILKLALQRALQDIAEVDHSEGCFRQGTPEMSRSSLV
Summary of the method: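 MRGPRX2 stably expressed in HEK293 cells; compound tested with an EC20 level of the orthosteric agonist C48/80, calcium response detected with Fluo-4 AM.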

[14] = Acute toxicity in mouse expressing MRGPRX1 at 100 mg/kg, po measured upto 1.5 hrs by rotarod test; assay type: organism-based; conditions: in vivo
Summary of the method: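 Motor coordination was measured by rotarod in naïve humanized MRGPRX1 mice after 100 mg/kg po. Performance was compared with a vehicle-treated group and with pre-treatment values.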

[15] = test system: Mus musculus; test: Analgesic activity in mouse model of sciatic nerve chronic constriction injury-induced neuropathic pain assessed as increase in contralateral paw withdrawal latency at 100 mg/kg, po measured at 1 and 2 hrs on day 12 post injury by Hargreaves test; assay type: functional, organism-based; conditions: time 12.0 day
Summary of the method: (§2)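 Humanized MRGPRX1 mice, both sexes, 2–3 months old, 20–30 g, sciatic nerve CCI. Given 100 mg/kg orally (n=4–5/group, vehicle comparator). Heat withdrawal latency by Hargreaves test on days 12 and 26 post-CCI, compared with pre-drug and vehicle; two-way mixed-model ANOVA with Bonferroni test, mean + SD.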

[16] = Tmax in CD1 mouse spinal cord at 100 mg/kg, po measured upto 6 hrs by LC-MS/MS analysis; assay type: ADME, organism-based; conditions: in vivo; summary of the method: as §1
[17] = Tmax in CD1 mouse plasma at 100 mg/kg, po measured upto 6 hrs by LC-MS/MS analysis; assay type: ADME, organism-based; conditions: in vivo; summary of the method: as §1
[18] = test system: Mus musculus; test: Analgesic activity in mouse model of sciatic nerve chronic constriction injury-induced neuropathic pain assessed as increase in ipsilateral paw withdrawal latency at 100 mg/kg, po measured at 1 and 2 hrs on day 12 post injury by Hargreaves test; assay type: functional, organism-based; conditions: time 12.0 day; summary of the method: as §2
[19] = test system: Mus musculus; test: Analgesic activity in mouse model of sciatic nerve chronic constriction injury-induced neuropathic pain assessed as increase in ipsilateral paw withdrawal latency at 100 mg/kg, po measured at 2 hrs post drug on day 26 post injury by Hargreaves test; assay type: functional, organism-based; summary of the method: as §2
[20] = test system: Mus musculus; test: Analgesic activity in mouse model of sciatic nerve chronic constriction injury-induced neuropathic pain assessed as increase in contralateral paw withdrawal latency at 100 mg/kg, po measured at 2 hrs post drug on day 26 post injury by Hargreaves test; assay type: functional, organism-based; summary of the method: as §2
[21] = Ratio of AUClast in CD1 mouse spinal cord to plasma at 100 mg/kg, po measured upto 6 hrs by LC-MS/MS analysis; assay type: ADME, organism-based; summary of the method: as §1
[22] = target: hERG (KCNH2) (Homo sapiens, UniProt Q12809); test: Inhibition of hERG at 10 uM relative to control; assay type: toxicity
Sequence of hERG (KCNH2) (Q12809 whole entry): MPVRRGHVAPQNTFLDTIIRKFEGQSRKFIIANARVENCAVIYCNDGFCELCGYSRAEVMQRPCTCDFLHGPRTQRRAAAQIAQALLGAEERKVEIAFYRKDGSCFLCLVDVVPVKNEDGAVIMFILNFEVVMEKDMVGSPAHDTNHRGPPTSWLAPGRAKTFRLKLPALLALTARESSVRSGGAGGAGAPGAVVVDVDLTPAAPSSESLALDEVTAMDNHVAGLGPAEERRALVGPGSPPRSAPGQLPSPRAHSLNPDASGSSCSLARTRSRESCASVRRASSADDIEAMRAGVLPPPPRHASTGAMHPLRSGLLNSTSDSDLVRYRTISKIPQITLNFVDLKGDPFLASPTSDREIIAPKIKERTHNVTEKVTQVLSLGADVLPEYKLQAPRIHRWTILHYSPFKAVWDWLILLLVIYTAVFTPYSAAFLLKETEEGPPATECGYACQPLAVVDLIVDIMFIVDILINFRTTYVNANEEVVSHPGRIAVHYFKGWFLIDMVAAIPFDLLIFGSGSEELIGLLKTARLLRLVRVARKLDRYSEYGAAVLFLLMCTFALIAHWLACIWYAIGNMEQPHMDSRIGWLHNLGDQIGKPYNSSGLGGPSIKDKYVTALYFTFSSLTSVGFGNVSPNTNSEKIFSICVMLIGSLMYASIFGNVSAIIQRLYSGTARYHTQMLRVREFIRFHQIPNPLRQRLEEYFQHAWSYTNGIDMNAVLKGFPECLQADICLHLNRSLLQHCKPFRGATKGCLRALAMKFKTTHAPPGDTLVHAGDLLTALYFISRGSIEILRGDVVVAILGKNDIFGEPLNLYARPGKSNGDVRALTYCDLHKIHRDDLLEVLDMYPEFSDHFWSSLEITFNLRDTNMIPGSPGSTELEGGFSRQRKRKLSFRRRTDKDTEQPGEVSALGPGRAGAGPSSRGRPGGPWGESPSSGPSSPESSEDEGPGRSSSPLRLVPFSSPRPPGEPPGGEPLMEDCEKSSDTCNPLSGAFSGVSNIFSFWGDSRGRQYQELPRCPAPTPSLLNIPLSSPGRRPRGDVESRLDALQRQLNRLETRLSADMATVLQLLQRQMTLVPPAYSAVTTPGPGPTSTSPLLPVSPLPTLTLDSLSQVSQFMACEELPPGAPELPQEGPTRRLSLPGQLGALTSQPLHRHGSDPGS

Structure (SMILES)	Emax [1] [%]	EC50 [2] [nM]	Stability [3] [%]	Stability [4] [%]	Stability [6] [%]	Stability [7] [%]	other results
Cc1sc2ncnc(Oc3cccc(F)c3)c2c1C	55	30000					
Fc1ccccc1Oc1ncnc2sccc12	95	4200					
Cc1ccccc1Oc1ncnc2sccc12	88	14500					
Fc1ccccc1Oc1ncnc2scc(C(F)(F)F)c12	94	2100	40	< 5	< 5	< 5	
Cc1sc2ncnc(Oc3ccc(C(F)(F)F)cc3)c2c1C		> 100000					
CC(C)(C)c1sc2ncnc(Oc3ccccc3F)c2c1-c1ccc(F)cc1	145		> 95	7	< 5	88	
CC(C)(C)c1sc2ncnc(Oc3ccccc3OC(F)(F)F)c2c1-c1ccc(Cl)c(Cl)c1	114		> 95	58	25	> 95	Activity [8]: Non-Toxic; Tmax [9]: 1 h; Activity [10]: Non-Toxic; Kp at 6 h [11]: 2.2; Activity [12]: inactive; Activity [13]: inactive; Activity [14]: Non-Toxic; Activity [15]: inactive; Tmax [16]: 1 h; Tmax [17]: 1 h; Activity [18]: Active; Activity [19]: Active; Activity [20]: inactive; Kp at 6 h [21]: 12.7; inhibition at 10 µM [22]: 50%
Cc1ccc(Oc2ncnc3sc(C)c(C)c23)cc1	88	2700					
Cc1cccc(Oc2ncnc3sc(C)c(C)c23)c1	40	25000					
Cc1sc2ncnc(Oc3cccc(C(F)(F)F)c3)c2c1C		> 100000					

Now from value to molecule, other results behind:

Emax [1] [%]	EC50 [2] [nM]	Stability [3] [%]	Stability [4] [%]	Stability [6] [%]	Stability [7] [%]	Structure (SMILES)	other results
118	480					Cc1ccccc1Oc1ncnc2sc(C)c(C)c12	
112	220	< 5	< 5	< 5	< 5	Cc1sc2ncnc(Oc3ccccc3F)c2c1C	Drug metabolism [5]: Metabolite_Detected
95	520					Cc1sc2ncnc(Oc3ccccc3C(F)(F)F)c2c1C	
95	340		14	< 5	78	CC(C)(C)c1sc2ncnc(Oc3ccccc3F)c2c1-c1ccccc1	
89	1600					Cc1sc2ncnc(Oc3ccccc3)c2c1C	
94	1700					Cc1csc2ncnc(Oc3ccccc3F)c12	
83	1100					Cc1sc2ncnc(Oc3ccc(F)cc3)c2c1C	
90	1500					Cc1cc2c(Oc3ccccc3F)ncnc2s1	
143	230	> 95	28	5	> 95	CC(C)(C)c1sc2ncnc(Oc3ccccc3OC(F)(F)F)c2c1-c1ccc(F)cc1	
105	320	75	< 5	< 5	61	CC(C)(C)c1cc2c(Oc3ccccc3F)ncnc2s1	
